From ChEMBL document CHEMBL5247578, “Effective synthesis of benzimidazoles-imidazo[1,2-a]pyrazine conjugates: A comparative study of mono-and bis-benzimidazoles for antitumor activity” (Eur J Med Chem, 2019)

Key:
[1] = system: Calf thymus DNA; test: Binding affinity to calf thymus DNA assessed as binding constant at temperature of 298 K by Stern-Volmer quenching plot based fluorescence spectroscopic method; assay type: nucleic-acid assay; settings: Bos taurus
[2] = system: Calf thymus DNA; test: Binding affinity to calf thymus DNA assessed as fluorescence quenching intensity at 5 uM at temperature of 298 K by fluorescence spectroscopic method relative to control; assay type: nucleic-acid assay; settings: Bos taurus
[3] = system: CAKI-1; test: Antiproliferative activity against human CAKI-1 cells assessed as cell growth at 0.00000001 M incubated for 48 hrs by SRB assay relative to control; assay type: functional; settings: dose 10 nM, read-out: Activity
How it was run: (§1)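 NCI-60 five-dose screen over 10^-4–10^-8 M (10-fold dilutions). Cells grown in RPMI 1640 with 5% FBS and 2 mM L-glutamine, seeded at 5,000–40,000 cells/well and preincubated 24 h. Drug from DMSO stock, 48 h at 37 °C, 5% CO2. Adherent cells TCA-fixed and stained with 0.4% SRB; A515 read. Percent growth = (Ti−Tz)/(C−Tz)×100, or (Ti−Tz)/Tz×100 when Ti<Tz.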

[4] = system: OVCAR-4; test: Antiproliferative activity against human OVCAR-4 cells assessed as cell growth at 0.00000001 M incubated for 48 hrs by SRB assay relative to control; assay type: functional; settings: dose 10 nM, read-out: Activity
[5] = system: SK-MEL-5; test: Antiproliferative activity against human SK-MEL-5 cells assessed as cell growth at 0.00000001 M incubated for 48 hrs by SRB assay relative to control; assay type: functional; settings: dose 10 nM, read-out: Activity
[6] = system: HCC 2998; test: Antiproliferative activity against human HCC 2998 cells assessed as cell growth at 0.00000001 M incubated for 48 hrs by SRB assay relative to control; assay type: functional; settings: dose 10 nM, read-out: Activity
How it was run: (§2)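 NCI-60 five-dose screen (10^-4 to 10^-8 M). Cells grown in RPMI 1640 with 5% FBS and 2 mM L-glutamine, plated at 5,000-40,000 cells/well and preincubated 24 h. Drug given from DMSO stock, then 48 h at 37 °C, 5% CO2. For adherent lines, cells fixed with cold TCA, SRB-stained and read at 515 nm. Percent growth taken against time-zero and untreated control.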

[7] = system: TK-10; test: Antiproliferative activity against human TK-10 cells assessed as cell growth inhibition by measuring lethal concentration incubated for 48 hrs by sulforhodamine B assay; assay type: functional; settings: read-out: LC50 (the source's name)
How it was run: (§3)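 NCI-60 five-dose screen (10^-4 to 10^-8 M, 10-fold dilutions; DMSO stocks). Cells in RPMI 1640 with 5% FBS and 2 mM L-glutamine, preincubated 24 h, then exposed 48 h at 37 °C, 5% CO2. Fixed with cold TCA, stained with 0.4% SRB, absorbance read at 515 nm. Time-zero plates used as reference. LC50 taken from [(Ti-Tz)/Tz]×100 […].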

[8] = system: MDA-MB-435; test: Antiproliferative activity against human MDA-MB-435 cells assessed as cell growth inhibition by measuring lethal concentration incubated for 48 hrs by sulforhodamine B assay; assay type: functional; settings: read-out: LC50 (the source's name)
[9] = system: SW-620; test: Antiproliferative activity against human SW620 cells assessed as cell growth inhibition by measuring lethal concentration incubated for 48 hrs by sulforhodamine B assay; assay type: functional; settings: read-out: LC50 (the source's name); how it was run: as §3
[10] = system: NCI-H522; test: Growth inhibition against human NCI-H522 cells assessed as total growth inhibitory concentration incubated for 48 hrs by sulforhodamine B assay; assay type: functional
[11] = system: PC-3; test: Growth inhibition against human PC-3 cells incubated for 48 hrs by sulforhodamine B assay; assay type: functional
[12] = system: NCI/ADR-RES; test: Growth inhibition against human NCI/ADR-RES cells incubated for 48 hrs by sulforhodamine B assay; assay type: functional
[13] = system: HT-29; test: Growth inhibition against human HT-29 cells incubated for 48 hrs by sulforhodamine B assay; assay type: functional
[14] = system: SK-MEL-28; test: Antiproliferative activity against human SK-MEL-28 cells assessed as cell growth at 0.0000001 M incubated for 48 hrs by SRB assay relative to control; assay type: functional; settings: dose 100 nM, read-out: Activity
[15] = system: IGROV-1; test: Antiproliferative activity against human IGROV-1 cells assessed as cell growth at 0.0000001 M incubated for 48 hrs by SRB assay relative to control; assay type: functional; settings: dose 100 nM, read-out: Activity
[16] = system: CAKI-1; test: Antiproliferative activity against human CAKI-1 cells assessed as cell growth at 0.0000001 M incubated for 48 hrs by SRB assay relative to control; assay type: functional; settings: dose 100 nM, read-out: Activity; how it was run: as §1
[17] = system: BT-549; test: Antiproliferative activity against human BT-549 cells assessed as cell growth at 0.0000001 M incubated for 48 hrs by SRB assay relative to control; assay type: functional; settings: dose 100 nM, read-out: Activity; how it was run: as §1
[18] = system: RPMI-8226; test: Antiproliferative activity against human RPMI-8226 cells assessed as cell growth at 0.000001 M incubated for 48 hrs by SRB assay relative to control; assay type: functional; settings: read-out: Activity
[19] = system: UACC-62; test: Antiproliferative activity against human UACC-62 cells assessed as cell growth at 0.000001 M incubated for 48 hrs by SRB assay relative to control; assay type: functional; settings: read-out: Activity
[20] = system: A498; test: Antiproliferative activity against human A498 cells assessed as cell growth at 0.000001 M incubated for 48 hrs by SRB assay relative to control; assay type: functional; settings: read-out: Activity; how it was run: as §1
[21] = system: ACHN; test: Antiproliferative activity against human ACHN cells assessed as cell growth at 0.000001 M incubated for 48 hrs by SRB assay relative to control; assay type: functional; settings: read-out: Activity; how it was run: as §1
[22] = system: SF-539; test: Antiproliferative activity against human SF-539 cells assessed as cell growth at 0.00001 M incubated for 48 hrs by SRB assay relative to control; assay type: functional; settings: read-out: Activity
[23] = system: MDA-MB-435; test: Antiproliferative activity against human MDA-MB-435 cells assessed as cell growth at 0.00001 M incubated for 48 hrs by SRB assay relative to control; assay type: functional; settings: read-out: Activity
[24] = system: OVCAR-8; test: Antiproliferative activity against human OVCAR-8 cells assessed as cell growth at 0.00001 M incubated for 48 hrs by SRB assay relative to control; assay type: functional; settings: read-out: Activity
[25] = system: CAKI-1; test: Antiproliferative activity against human CAKI-1 cells assessed as cell growth at 0.00001 M incubated for 48 hrs by SRB assay relative to control; assay type: functional; settings: read-out: Activity; how it was run: as §1
[26] = system: RXF 393; test: Antiproliferative activity against human RXF 393 cells assessed as cell growth at 0.00001 M incubated for 48 hrs by SRB assay relative to control; assay type: functional; settings: read-out: Activity
[27] = system: MOLT-4; test: Antiproliferative activity against human MOLT-4 cells assessed as cell growth at 0.0001 M incubated for 48 hrs by SRB assay relative to control; assay type: functional; settings: read-out: Activity
[28] = system: A549; test: Antiproliferative activity against human A549 cells assessed as cell growth at 0.0001 M incubated for 48 hrs by SRB assay relative to control; assay type: functional; settings: read-out: Activity; how it was run: as §1
[29] = system: EKVX; test: Antiproliferative activity against human EKVX cells assessed as cell growth at 0.0001 M incubated for 48 hrs by SRB assay relative to control; assay type: functional; settings: read-out: Activity; how it was run: as §2
[30] = system: NCI-H226; test: Antiproliferative activity against human NCI-H226 cells assessed as cell growth at 0.0001 M incubated for 48 hrs by SRB assay relative to control; assay type: functional; settings: read-out: Activity
[31] = system: NCI-H322M; test: Antiproliferative activity against human NCI-H322M cells assessed as cell growth at 0.0001 M incubated for 48 hrs by SRB assay relative to control; assay type: functional; settings: read-out: Activity
[32] = system: SK-OV-3; test: Antiproliferative activity against human SK-OV-3 cells assessed as cell growth at 0.0001 M incubated for 48 hrs by SRB assay relative to control; assay type: functional; settings: read-out: Activity

Compound | Kb [1] | Activity [2] [%] | growth at 0.01 µM [3] [%] | growth at 0.01 µM [4] [%] | growth at 0.01 µM [5] [%] | growth at 0.01 µM [6] [%] | CC50 [7] [µM] | CC50 [8] [µM] | CC50 [9] [µM] | TGI [10] [µM] | GI50 [11] [µM] | GI50 [12] [µM] | GI50 [13] [µM] | growth at 0.1 µM [14] [%] | growth at 0.1 µM [15] [%] | growth at 0.1 µM [16] [%] | growth at 0.1 µM [17] [%] | growth at 1 µM [18] [%] | growth at 1 µM [19] [%] | growth at 1 µM [20] [%] | also measured
c1ccc(Cn2cnc3ccc(-c4nc(-c5ccc6c(c5)ncn6C5CCCCC5)cn5ccnc45)cc32)cc1 | 9.58 10^4/M | 35 | 87 | 94 | 101 | 94 | > 100 | > 100 | > 100 | 5.09 | 1.97 | 1.98 | 1.89 | 96 | 93 | 88 | 92 | 55 | 87 | 97 | growth at 1 µM [21]: 87%; growth at 10 µM [22]: -75%; growth at 10 µM [23]: -32%; growth at 10 µM [24]: -23%; growth at 10 µM [25]: 17%; growth at 10 µM [26]: -79%; growth at 100 µM [27]: 4%; growth at 100 µM [28]: -40%; growth at 100 µM [29]: 14%; growth at 100 µM [30]: 36%; growth at 100 µM [31]: 14%; growth at 100 µM [32]: 6%
COc1ccc(-c2cn3ccnc3c(-c3ccc4ncn(C5CCCCC5)c4c3)n2)cc1 | 36.5 10^4/M | 75 | 88 | 96 | 98 | 97 | > 100 | > 100 | > 100 | 6.15 | 0.621 | 0.618 | 0.383 | 95 | 90 | 90 | 88 | 86 | 27 | 44 | growth at 1 µM [21]: 40%; growth at 10 µM [22]: -53%; growth at 10 µM [23]: 6%; growth at 10 µM [24]: 8%; growth at 10 µM [25]: 25%; growth at 10 µM [26]: -2%; growth at 100 µM [27]: 22%; growth at 100 µM [28]: 16%; growth at 100 µM [29]: 26%; growth at 100 µM [30]: 39%; growth at 100 µM [31]: 67%; growth at 100 µM [32]: -2%
